Data published in ChEMBL document CHEMBL3244174, “Synthesis and biological activity of some new furan quaternary salts” (J Med Chem, 1977).

Key:
[1] = test system: Salmonella typhi; assay: Antibacterial activity against Salmonella typhi 115 assessed as growth inhibition after 24 hrs by dilution tube method; assay type: functional, Salmonella enterica subsp. enterica serovar Typhi; conditions: Salmonella enterica, 115, 24 h
Procedure, shortened: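 Dilution tube method in Tryptone Soya Broth; MIC (μg/ml) taken as highest dilution preventing visible growth; duplicates at every concentration; nitrofurantoin reference run under same conditions.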

[2] = test system: Nannizzia gypsea; assay: Antifungal activity against Microsporum gypseum 153 CSTM assessed as growth inhibition by agar dilution method; assay type: functional
[3] = test system: Pseudomonas aeruginosa; assay: Antibacterial activity against Pseudomonas aeruginosa ATCC 10145 assessed as growth inhibition after 24 hrs by dilution tube method; assay type: functional; conditions: ATCC 10145, 24 h
Procedure, shortened: (§1)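 Broth tube dilution in Tryptone Soya Broth, duplicate tubes at each concentration. MIC (μg/ml) was the highest dilution preventing visible growth. Nitrofurantoin run under the same conditions.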

[4] = test system: Staphylococcus aureus; assay: Antibacterial activity against Staphylococcus aureus ATCC 6538 assessed as growth inhibition after 24 hrs by dilution tube method; assay type: functional; conditions: ATCC 6538, 24 h; procedure, shortened: as §1
[5] = test system: Trichophyton rubrum; assay: Antifungal activity against Trichophyton rubrum 252 CSTM assessed as growth inhibition by agar dilution method; assay type: functional
[6] = test system: Klebsiella pneumoniae; assay: Antibacterial activity against Klebsiella pneumoniae ATCC 10031 assessed as growth inhibition after 24 hrs by dilution tube method; assay type: functional; conditions: ATCC 10031, 24 h; procedure, shortened: as §1
[7] = test system: Histoplasma capsulatum; assay: Antifungal activity against Histoplasma capsulatum RNSH Hi-70 1/2 assessed as growth inhibition by agar dilution method; assay type: functional
[8] = test system: Enterococcus faecalis; assay: Antibacterial activity against Streptococcus faecalis ATCC 10541 assessed as growth inhibition after 24 hrs by dilution tube method; assay type: functional; conditions: ATCC 10541, 24 h; procedure, shortened: as §1
[9] = test system: Candida albicans; assay: Antifungal activity against Candida albicans SKF 2270 assessed as growth inhibition by agar dilution method; assay type: functional
[10] = test system: Microsporum canis; assay: Antifungal activity against Microsporum canis VM-200 USPHS assessed as growth inhibition by agar dilution method; assay type: functional
[11] = test system: Agrobacterium tumefaciens; assay: Antibacterial activity against Agrobacterium tumefaciens NRRL B-36 assessed as growth inhibition after 24 hrs by dilution tube method; assay type: functional; conditions: NRRL B-36, 24 h; procedure, shortened: as §1
[12] = test system: Mycobacterium tuberculosis; assay: Antibacterial activity against Mycobacterium tuberculosis H37Rv assessed as growth inhibition by serial dilution method; assay type: functional
Procedure, shortened: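 M. tuberculosis H37Rv maintained on Lowenstein–Jensen medium; tested in Youman's medium by serial dilution.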

[13] = test system: Escherichia coli; assay: Antibacterial activity against Escherichia coli 114 assessed as growth inhibition after 24 hrs by dilution tube method; assay type: functional; conditions: Escherichia coli, 114, 24 h; procedure, shortened: as §1
[14] = test system: Trichophyton mentagrophytes; assay: Antifungal activity against Trichophyton mentagrophytes A-280 USPHS assessed as growth inhibition by agar dilution method; assay type: functional
[15] = test system: Cryptococcus neoformans; assay: Antifungal activity against Cryptococcus neoformans 103 assessed as growth inhibition by agar dilution method; assay type: functional

SMILES | MIC [1] | MIC [2] | MIC [3] | MIC [4] | MIC [5] | MIC [6] | MIC [7] | MIC [8] | MIC [9] | MIC [10] | MIC [11] | MIC [12] | MIC [13] | MIC [14] | MIC [15]
Cc1ccc(C[N+](C)(C)CCCCCOc2c(Br)cc(Br)cc2Br)o1.[Br-] | 100 µg/mL | > 200 µg/mL | 5 µg/mL | 7.5 µg/mL | > 200 µg/mL | 5 µg/mL | 100 µg/mL | 25 µg/mL | > 200 µg/mL | > 200 µg/mL | 25 µg/mL | 5 µg/mL | > 200 µg/mL | > 200 µg/mL | 25 µg/mL
C[N+](C)(CCCOc1c(Br)cc(Br)cc1Br)Cc1ccc(Br)o1.[Br-] | 100 µg/mL | > 200 µg/mL | 4 µg/mL | 10 µg/mL | > 200 µg/mL | 7.5 µg/mL | > 200 µg/mL | 25 µg/mL | > 200 µg/mL | > 200 µg/mL | 50 µg/mL | 10 µg/mL | > 200 µg/mL | > 200 µg/mL | 50 µg/mL
Cc1cc(OCCCCCCCCCCCCCC[N+](C)(C)Cc2ccc(Br)o2)c(C(C)C)cc1Cl.Cc1ccc(S(=O)(=O)[O-])cc1 | > 200 µg/mL | > 200 µg/mL | 200 µg/mL | > 200 µg/mL | > 200 µg/mL | 200 µg/mL | > 200 µg/mL | > 200 µg/mL | > 200 µg/mL | > 200 µg/mL | > 200 µg/mL | > 200 µg/mL | > 200 µg/mL | > 200 µg/mL | > 200 µg/mL
C[N+](C)(CCCCCCCCOc1c(Br)cc(Br)cc1Br)Cc1ccc([N+](=O)[O-])o1.[Br-] | > 200 µg/mL | > 200 µg/mL | 2 µg/mL | 4 µg/mL | > 200 µg/mL | 2 µg/mL | > 200 µg/mL | 4 µg/mL | > 200 µg/mL | > 200 µg/mL | 10 µg/mL | 7.5 µg/mL | > 200 µg/mL | > 200 µg/mL | 4 µg/mL
Cc1ccc(C[N+](C)(C)CCCCOc2cc(C)c(Cl)cc2C(C)C)o1.[Br-] | 100 µg/mL | > 200 µg/mL | 5 µg/mL | 25 µg/mL | > 200 µg/mL | 5 µg/mL | 100 µg/mL | 25 µg/mL | 50 µg/mL | 25 µg/mL | 50 µg/mL | 10 µg/mL | > 200 µg/mL | 50 µg/mL | 25 µg/mL
C[N+](C)(CCCCCCCOc1c(Br)cc(Br)cc1Br)Cc1ccc(Br)o1.[Br-] | > 200 µg/mL | > 200 µg/mL | 2 µg/mL | 3 µg/mL | > 200 µg/mL | 2 µg/mL | > 200 µg/mL | 4 µg/mL | > 200 µg/mL | > 200 µg/mL | 7.5 µg/mL | 25 µg/mL | > 200 µg/mL | > 200 µg/mL | 5 µg/mL
C[N+](C)(CCOc1ccc(Cl)cc1Cl)Cc1ccc([N+](=O)[O-])o1.[Br-] | > 200 µg/mL | > 200 µg/mL | 100 µg/mL | 200 µg/mL | > 200 µg/mL | 100 µg/mL | > 200 µg/mL | > 200 µg/mL | > 200 µg/mL | > 200 µg/mL | > 200 µg/mL | > 200 µg/mL | > 200 µg/mL | > 200 µg/mL | > 200 µg/mL
C[N+](C)(CCCCCOc1c(Br)cc(Br)cc1Br)Cc1ccco1.[Br-] | > 200 µg/mL | 100 µg/mL | 25 µg/mL | 25 µg/mL | > 200 µg/mL | 25 µg/mL | 50 µg/mL | 50 µg/mL | 100 µg/mL | 100 µg/mL | 100 µg/mL | 25 µg/mL | > 200 µg/mL | 100 µg/mL | 25 µg/mL
C[N+](C)(CCCCCCCCCCCCOc1c(Br)cc(Br)cc1Br)Cc1ccc(Br)o1.[Br-] | > 200 µg/mL | > 200 µg/mL | 50 µg/mL | 200 µg/mL | > 200 µg/mL | 200 µg/mL | > 200 µg/mL | 200 µg/mL | > 200 µg/mL | 200 µg/mL | > 200 µg/mL | 100 µg/mL | > 200 µg/mL | > 200 µg/mL | 200 µg/mL
Cc1cc(OCCCCCC[N+](C)(C)Cc2ccc(Br)o2)c(C(C)C)cc1Cl.Cc1ccc(S(=O)(=O)[O-])cc1 | > 200 µg/mL | 200 µg/mL | 10 µg/mL | 50 µg/mL | 200 µg/mL | 25 µg/mL | > 200 µg/mL | 50 µg/mL | > 200 µg/mL | 100 µg/mL | 100 µg/mL | 10 µg/mL | > 200 µg/mL | 200 µg/mL | 100 µg/mL
Cc1ccc(C[N+](C)(C)CCCCCCOc2c(Br)cc(Br)cc2Br)o1.[Br-] | 75 µg/mL | > 200 µg/mL | 2.5 µg/mL | 5 µg/mL | > 200 µg/mL | 5 µg/mL | 75 µg/mL | 7.5 µg/mL | > 200 µg/mL | > 200 µg/mL | 25 µg/mL | 10 µg/mL | > 200 µg/mL | > 200 µg/mL | 10 µg/mL
C[N+](C)(CCCCCOc1c(Br)cc(Br)cc1Br)Cc1ccc([N+](=O)[O-])o1.[Br-] | > 200 µg/mL | > 200 µg/mL | 7.5 µg/mL | 25 µg/mL | > 200 µg/mL | 5 µg/mL | > 200 µg/mL | 25 µg/mL | > 200 µg/mL | > 200 µg/mL | 25 µg/mL | 7.5 µg/mL | > 200 µg/mL | > 200 µg/mL | 25 µg/mL
Cc1cc(OCCCCCCCC[N+](C)(C)Cc2ccc(Br)o2)c(C(C)C)cc1Cl.Cc1ccc(S(=O)(=O)[O-])cc1 | > 200 µg/mL | 200 µg/mL | 25 µg/mL | 100 µg/mL | 200 µg/mL | 100 µg/mL | > 200 µg/mL | 100 µg/mL | > 200 µg/mL | 100 µg/mL | 100 µg/mL | 25 µg/mL | > 200 µg/mL | 200 µg/mL | 50 µg/mL
Cc1cc(OCC[N+](C)(C)Cc2ccc(Br)o2)c(C(C)C)cc1Cl.[Br-] | 100 µg/mL | > 200 µg/mL | 5 µg/mL | 9 µg/mL | > 200 µg/mL | 25 µg/mL | 50 µg/mL | 25 µg/mL | > 200 µg/mL | 100 µg/mL | 25 µg/mL | 10 µg/mL | > 200 µg/mL | 100 µg/mL | 50 µg/mL
C[N+](C)(CCCCCCCOc1c(Br)cc(Br)cc1Br)Cc1ccc([N+](=O)[O-])o1.[Br-] | > 200 µg/mL | > 200 µg/mL | 3 µg/mL | 7.5 µg/mL | > 200 µg/mL | 5 µg/mL | > 200 µg/mL | 7.5 µg/mL | > 200 µg/mL | > 200 µg/mL | 25 µg/mL | 10 µg/mL | > 200 µg/mL | > 200 µg/mL | 5 µg/mL
Cc1cc(OCCC[N+](C)(C)Cc2ccc(Br)o2)c(C(C)C)cc1Cl.[Br-] | 100 µg/mL | > 200 µg/mL | 4 µg/mL | 10 µg/mL | 100 µg/mL | 7.5 µg/mL | 100 µg/mL | 10 µg/mL | > 200 µg/mL | 100 µg/mL | 25 µg/mL | 10 µg/mL | > 200 µg/mL | > 200 µg/mL | 50 µg/mL
C[N+](C)(CCCCCCOc1c(Br)cc(Br)cc1Br)Cc1ccco1.[Br-] | > 200 µg/mL | 100 µg/mL | 5 µg/mL | 25 µg/mL | 100 µg/mL | 7.5 µg/mL | 50 µg/mL | 25 µg/mL | 50 µg/mL | 100 µg/mL | 50 µg/mL | 25 µg/mL | > 200 µg/mL | 100 µg/mL | 25 µg/mL
C[N+](C)(CCOc1ccc(Cl)cc1Cl)Cc1ccc(Br)o1.[Br-] | > 200 µg/mL | > 200 µg/mL | 50 µg/mL | 100 µg/mL | > 200 µg/mL | 100 µg/mL | > 200 µg/mL | > 200 µg/mL | > 200 µg/mL | > 200 µg/mL | > 200 µg/mL | > 200 µg/mL | > 200 µg/mL | > 200 µg/mL | > 200 µg/mL
Cc1cc(OCCCCCCC[N+](C)(C)Cc2ccc([N+](=O)[O-])o2)c(C(C)C)cc1Cl.[Br-] | > 200 µg/mL | > 200 µg/mL | 2 µg/mL | 4 µg/mL | > 200 µg/mL | 3 µg/mL | > 200 µg/mL | 3 µg/mL | > 200 µg/mL | > 200 µg/mL | 7.5 µg/mL | 5 µg/mL | > 200 µg/mL | > 200 µg/mL | 4 µg/mL
